Tests used:
[1] = target: T1, Serotonin (5-HT) receptor (Rattus norvegicus) (UniProt P35563+P35365+P32305+P31388+Q9JJ16+P28564+P30994+Q62758+P08909+P14842+P30940+P35364+P19327+P28565); experiment: Evaluated for receptor mediated feedback inhibition of 5-HTP formation in limbic tissue of rat brain when administered subcutaneously; assay type: functional, tissue-based; conditions: Limbic system
Method in brief: (§1)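 Reserpinized male Sprague-Dawley rats (200–300 g), compounds in saline (occasionally a few drops of glacial acetic acid and/or warming), near-neutral pH, given sc at 5 or 10 mL/kg. Reserpine was in acetic acid/5.5% glucose. 5-HTP formation was measured in the brain part. The ED50 is the dose giving a half-maximal decrease, from dose-response curves of four to six doses (n = 3-4).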

[2] = target: T1, Serotonin (5-HT) receptor (Rattus norvegicus); experiment: Evaluated for receptor mediated feedback inhibition of 5-HTP formation in striatum tissue of rat brain when administered subcutaneously; assay type: functional, tissue-based; method in brief: as §1
[3] = target: T1, Serotonin (5-HT) receptor (Rattus norvegicus); experiment: Evaluated for receptor mediated feedback inhibition of 5-HTP formation in hemisphere of rat brain when administered subcutaneously; assay type: functional; method in brief: as §1

Row | Compound | ED50 [1] | ED50 [2] | ED50 [3]
1 | CCCCN(CCCC)C1CC1c1cccc(O)c1 (stereo not given) | > 50 µmol/kg | > 50 µmol/kg | > 50 µmol/kg
2 | CN(C)C1CC1c1ccccc1O (stereo not given) | 6.2 µmol/kg | 3.45 µmol/kg | 9.31 µmol/kg
3 | CCCN(CCC)C1CC1c1cccc(OC)c1 (stereo not given) | 2.06 µmol/kg | 1.17 µmol/kg | 1.43 µmol/kg
4 | CCN(CC)C1CC1c1ccccc1O (stereo not given) | 0.82 µmol/kg | 1.2 µmol/kg | 0.8 µmol/kg
5 | CCCN(CCC)C1CC1c1ccccc1O (single isomer, unassigned; (+)) | > 50 µmol/kg | 14.5 µmol/kg | > 50 µmol/kg
6 | CCCN(CCC)C1CC1c1ccc(O)c(O)c1 (stereo not given) | > 50 µmol/kg | > 50 µmol/kg | > 50 µmol/kg
7 | CCCN(CCC)C1CC1c1ccccc1OC (stereo not given) | 0.93 µmol/kg |  | 0.72 µmol/kg
8 | CCCN(CCC)C1CC1c1cccc(O)c1 (single isomer, unassigned; (-)) | 0.34 µmol/kg | 0.28 µmol/kg | 0.35 µmol/kg
9 | CCCN(CCC)C1CC1c1cccc(O)c1 (stereo in doubt; 18) | 0.66 µmol/kg | 0.47 µmol/kg | 0.58 µmol/kg
10 | CCN(CC)C1CC1c1cccc(O)c1 (stereo not given) | 0.34 µmol/kg | 0.32 µmol/kg | 0.4 µmol/kg
11 | CCCN(CCC)C1CC1c1ccccc1O (single isomer, unassigned; (-)) | 0.28 µmol/kg | 0.26 µmol/kg | 0.38 µmol/kg
12 | CCCN(CCC)C1CC1c1ccc(O)cc1 (stereo not given) | > 50 µmol/kg | > 50 µmol/kg | > 50 µmol/kg
13 | CCCN(CCC)C1CC1c1cccc(O)c1 (stereo in doubt; (+)-18) | > 50 µmol/kg | > 50 µmol/kg | > 50 µmol/kg
14 | CCCN(CCC)[C@@H]1CCc2cccc(O)c2C1 | 0.061 µmol/kg | 0.065 µmol/kg | 0.077 µmol/kg
15 | CCCCN(CCCC)C1CC1c1ccccc1O (stereo not given) | > 50 µmol/kg | > 50 µmol/kg | > 50 µmol/kg
16 | CCCN(CCC)C1CC1c1ccccc1O (stereo in doubt; 8) | 0.41 µmol/kg | 0.36 µmol/kg | 0.36 µmol/kg
17 | CN(C)C1CC1c1cccc(O)c1 (stereo not given) | 10.8 µmol/kg | 8.59 µmol/kg | 25.1 µmol/kg

Source: ChEMBL document CHEMBL1124279, “N,N-Dialkylated monophenolic trans-2-phenylcyclopropylamines: novel central 5-hydroxytryptamine receptor agonists” (J Med Chem, 1988)
